# The list is not random: actives were taken first. Their share in the collection is about 3.1%.
# core dimer inh: HCV core protein dimerization inhibition; TR-FRET GST/Flag-core106 dimerization, 1536-well; inhibition, % at 5 µM; actives 0.33% (n = 300,000);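 active = inhibition above the mean of all tested compounds plus 3 SD, set per screening campaign, cut at about 45% in these data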
#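 Assay system: tagged HCV core106 pair (GST and Flag); medium: KF-containing HEPES buffer, pH 7.45, DTT, CHAPS, BSA; also added: Eu donor and XL665 acceptor anti-tag antibodies; dosing: 5 µM single dose; timing: compound-protein-antibody incubation 4 h at 22.5 °C; signal: TR-FRET 671 and 617 nm emission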
# VIM-2 inhibitor: inhibitors of Pseudomonas aeruginosa VIM-2 metallo-beta-lactamase. purified VIM-2, nitrocefin hydrolysis, epi-absorbance fluorescence. actives 0.89% (n = 290,000). inhibition, % at 5.6 µM. AID 1527;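 active = inhibition above the mean of all tested compounds plus 3 SD, cutoff set per screening run, cut at about 7.5% in these data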;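 also: red hydrolysis product quenches plate fluorescence so inhibitors raise well fluorescence; 0% = enzyme with DMSO and 100% = DMSO without enzyme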
# PHOSPHO1 block: inhibitors of human PHOSPHO1 phosphatase; recombinant PHOSPHO1, absorbance phosphatase assay; inhibition, % at 13.3 µM; actives 1.1% (n = 290,000); AID 1565; in the data active = inhibition above about 60%
# Target sequence (Q8TCT1 whole entry, looked up): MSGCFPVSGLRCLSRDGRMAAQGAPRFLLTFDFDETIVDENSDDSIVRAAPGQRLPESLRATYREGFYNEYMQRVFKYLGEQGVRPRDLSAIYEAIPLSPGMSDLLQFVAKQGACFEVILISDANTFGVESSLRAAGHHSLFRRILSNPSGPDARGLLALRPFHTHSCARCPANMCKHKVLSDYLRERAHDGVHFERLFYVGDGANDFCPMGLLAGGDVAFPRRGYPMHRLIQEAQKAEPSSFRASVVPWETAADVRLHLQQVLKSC
# HCV NS3 hel inh: HCV NS3 helicase inhibition | actives 0.56% (n = 290,000) | NS3 helicase DNA unwinding, Cy5 molecular beacon fluorescence | inhibition, % at 10.9 µM;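 active = inhibition above the mean of all tested compounds plus 3 SD, set per campaign, cut at about 35% in these data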;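 also: 0% = DMSO wells and 100% = thioflavine S control wells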
#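 Assay system – hepatitis C virus NS3 helicase domain fragment enzyme · Buffer or medium – MOPS pH 6.5, MgCl2, DTT, Tween20, BSA · Reagent – Cy5/quencher beacon DNA duplex and ATP to start · Compound – single 10.9 µM dose · Timing – 1 h at 25 °C · Technique – Cy5 beacon fluorescence read at start and 1 h · Measure – % inhibition of unwinding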
# UBC9 SUMO inh: SUMOylation inhibition; inhibition, % at 35 µM; actives 0.36% (n = 290,000); AID 2006; HTRF SUMOylation assay, SAE1/SAE2 + UBC9, in vitro; P63279; in the data active = inhibition above about 50%, passing the limit was not always enough
# Target sequence (P63279 whole entry, looked up): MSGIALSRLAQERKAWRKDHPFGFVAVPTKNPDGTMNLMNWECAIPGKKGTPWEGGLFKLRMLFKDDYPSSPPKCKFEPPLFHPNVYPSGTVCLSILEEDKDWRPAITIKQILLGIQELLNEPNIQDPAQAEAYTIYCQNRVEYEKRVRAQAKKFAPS
# IMP-1 inhibitor: blocks Pseudomonas aeruginosa IMP-1 metallo-beta-lactamase | AID 1556 | inhibition, % at 5.6 µM | purified IMP-1, nitrocefin hydrolysis, epi-absorbance fluorescence | actives 0.45% (n = 290,000);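 active = inhibition above the mean plus 3 SD of all compounds in the same screening run, cut at about 4.5% in these data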;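 also: 0% = IMP-1 with DMSO and 100% = DMSO wells lacking enzyme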
#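 System – purified recombinant IMP-1 beta-lactamase · Input – IMP-1 dispensed at 0.2 nM · Timing – 15 min preincubation plus 25 min reaction at 25 °C · Signal – Epi-absorbance fluorescence, 480 nm excitation, 530 nm emission · Measure – percent IMP-1 inhibition derived from blank-referenced optical density · Controls – Enzyme-plus-DMSO low control, enzyme-free DMSO high control · Replication – singlicate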
# NS3 helicase cf: confirmation of Hepatitis C virus NS3 helicase inhibitors; shares compounds with HCV NS3 hel inh; NS3 helicase DNA unwinding, Cy5 molecular beacon fluorescence; inhibition, % at 10.9 µM; actives 31% (n = 1,600);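 active = inhibition above the mean of all tested compounds plus 3 SD, cutoff set per campaign, cut at about 36% in these data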
# DNA FID counter: displaces DNA intercalator in HCV helicase counter-screen | AID 1945 | inhibition, % at 7.9 µM | actives 4% (n = 1,600) | DNA fluorescent intercalator displacement, fluorescence | shares compounds with HCV NS3 hel inh; in the data active = inhibition above about 37%;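 also: 0% = vehicle and 100% = reference compound; higher means more displacement of ethidium bromide from the DNA hairpin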
# * marks the source's active call; other numbers are inactive results; · = no result given.
SMILES,core dimer inh,VIM-2 inhibitor,PHOSPHO1 block,HCV NS3 hel inh,UBC9 SUMO inh,IMP-1 inhibitor,NS3 helicase cf,DNA FID counter
CCOC(=O)c1nc(NCc2cccc(OC)c2)c2ccccc2n1,-11,0,24,5,2,-3,·,·
COc1cccc(C(=O)Nc2nnc(S(=O)(=O)Nc3cccc(C)c3)s2)c1,-5,-5,-9,46*,16,-1,19,11
Cc1ccc2[nH]c3c(c2c1)CN(C(C)C)CC3,-8,0,46,-14,25,-2,·,·
COc1ccc(CNCc2cc3c(cc2[N+](=O)[O-])OCO3)cc1,-3,1,52,40*,4,-2,-13,11
CCOC(=O)CC1C(=O)NCCN1S(=O)(=O)c1ccc(NC(C)=O)cc1 (stereo unspecified),5,0,38,5,14,-3,·,·
O=C(NCC1CCCN(C(=O)NCc2ccccc2)C1)c1ccc2c(c1)OCO2 (stereo unspecified),2,-5,44,2,2,-4,·,·
Cc1cc2oc(=O)cc(CN3CCCCC3C)c2cc1C (stereo unspecified),13,0,11,36*,6,-2,0,8
O=C(O)c1cccnc1SCc1cccc(Br)c1,-3,-2,29,38*,8,-3,-13,27
Cc1c(C(=O)OCC(C)C)[nH]c2c1C(=O)CC(c1ccco1)C2 (stereo unspecified),47*,0,2,37*,29,0,-11,-10
N#CC1(NC(=O)CN2C(=O)c3ccc([N+](=O)[O-])cc3C2=O)CCCCC1,0,·,·,·,·,·,·,·
COc1ccccc1NC(=O)CCS(=O)(=O)c1ccc2c(c1)NC(=O)C(C)S2 (stereo unspecified),-11,-3,27,46*,11,-3,-14,-17
COCCNC(=O)CSc1ccccc1C(=O)NC1CCCc2ccccc21 (stereo unspecified),-1,-3,27,3,-8,-1,·,·
CCCCC(CCC(=O)O)(C(=O)OCC)c1csc(Nc2ccc(OCC)cc2)n1 (stereo unspecified),10,4,20,85*,-8,-3,58*,-28
CC(=O)Nc1ccc(-c2csc(-c3cccnc3)n2)cc1,0,0,35,6,17,-3,·,·
CCOc1cccc(-c2nnc3sc(-c4ccc(C)cc4)nn23)c1,·,·,10,·,14,·,·,·
CCn1nc(C)c(CN2CCCC(CO)(Cc3cccc(Cl)c3)C2)c1C (stereo unspecified),-2,-4,11,-4,-7,-2,·,·
Cc1ccc(-c2nc(CCNC(=O)c3ccco3)cs2)cc1,0,·,·,·,·,·,·,·
COc1cccc(C2N=C(c3ccccc3C)NO2)c1OC (stereo unspecified),6,-1,31,9,18,-1,·,·
COc1cccc(/C=C2/C(=O)NN(c3ccc(F)cc3)C2=O)c1,·,-1,11,48*,-9,-5,16,14
O=C1CCCC2=C1C(c1ccc(Br)cc1)c1c([nH]c(=S)[nH]c1=O)N2 (stereo unspecified),-2,-3,38,20,9,1,·,·
COC(=O)COc1ccc2c(=O)c(-c3ccccc3OC)coc2c1,2,-1,22,-4,21,-2,·,·
Cc1ccc(Sc2oc(/C=N/n3cnnc3)cc2Br)cc1,1,-3,-8,7,18,2,·,·
COc1ccc(Nc2nc(N3CCN(S(C)(=O)=O)CC3)nc3ccccc23)c(OC)c1,-4,4,45,-15,10,-3,·,·
CCOC(=O)c1ccc(NC(=O)c2cc(C)nn2-c2ccccc2)cc1,4,-1,24,46*,-4,-1,-12,-32
COc1cccc(CN(C)C(=O)C(Cc2ccccc2)NC(=O)c2ccccc2)c1OC (stereo unspecified),9,·,·,·,·,·,·,·
SMILES,core dimer inh,VIM-2 inhibitor,PHOSPHO1 block,HCV NS3 hel inh,UBC9 SUMO inh,IMP-1 inhibitor,NS3 helicase cf,DNA FID counter
CC(C)c1ccc(SCc2noc(C(=O)NCC3CCCO3)c2C(=O)O)cc1 (stereo unspecified),-7,3,59,41*,-16,-1,36,-19
COC(=O)c1cccc(NC(=O)c2cccnc2C(=O)O)c1C,-1,-1,2,-3,8,-2,·,·
CCOC(=O)CC(=O)CSc1ccc2nnc(-c3ccc(F)cc3)n2n1,4,3,81*,38*,19,0,-8,-2
O=[N+]([O-])c1c(C(Cl)Cl)nn(-c2ccccc2)c1N1CCOCC1,2,-2,24,58*,-1,-2,-13,-12
CCOC(=O)C1=C(c2ccccc2)N=c2s/c(=C\c3ccco3)c(=O)n2C1c1cccs1 (stereo unspecified),69*,-3,-10,48*,40,0,24,-2
Cc1ccc(C(=O)C2=C(O)C(=O)N(Cc3ccco3)C2c2ccc(N(C)C)cc2)o1 (stereo unspecified),-4,1,51,98*,-7,1,8,-6
Cc1cccc(NC(=S)NC(=O)/C=C/c2ccco2)n1,6,1,20,77*,8,-4,-14,-9
CC1(C)Cc2c(c(-c3ccco3)[nH]c(=O)c2C#N)CS1,-3,-2,-7,44*,33,0,75*,7
Cc1cn(CC2COC(C)(C)O2)c(=O)[nH]c1=O (stereo unspecified),-3,-2,0,38*,18,0,-2,10
O=C(NC1CC1)c1cc(-c2ccco2)nc2ccccc12,·,0,-6,41*,41,-2,34,6
COc1ccc(NC(=O)c2ccc(NCCN3C(=O)CCC3=O)c([N+](=O)[O-])c2)cc1,7,0,37,-5,27,-3,·,·
Cc1cc(-n2c(C)cc(C(=O)CSc3ccc4c(c3)OCCO4)c2C)no1,5,2,71*,37*,0,-2,0,-23
Nc1c(C(=O)Nc2ccccc2)sc2nc(-c3ccco3)ccc12,8,3,17,83*,58*,1,14,6
Cc1ccc(C)c(N2CC(C(=O)Nc3cc(C)on3)CC2=O)c1 (stereo unspecified),-4,0,28,-6,14,0,·,·

# High-throughput results (PubChem)
